Active and inactive are the calls of the source. No cut-off for these calls is given here.
Key:
NIH3T3 [1] = assay: Cytotoxicity against mouse NIH/3T3 cells assessed as growth inhibition after 48 hrs by MTT assay; type: functional, cell-based; details: NIH3T3, 48 h
Method in brief: (§1)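 MTT assay. Cells seeded at 8000–10,000 viable cells per well and allowed 24 h before a 48 h compound exposure. MTT (5 mg/mL solution) added for a further 4 h, then formazan dissolved in DMSO. Absorbance read at 550 nm against a 690 nm reference. Two independent experiments in triplicate. IC50 by nonlinear regression, mean ± SD.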

Ovis aries [2] = organism: Ovis aries; assay: Inhibition of sheep brain microtubule polymerization at 5 uM after 15 mins by UV-vis spectrophotometric analysis
Method in brief: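 Purified tubulin (12 µM) in PEM buffer (100 mM PIPES pH 6.9, 1 mM MgSO4, 1 mM EGTA) preincubated 15 min with compound (5 µM final), then cooled to 0 °C. GTP added to 1 mM final. Assembly started by warming from 0 to 37 °C and followed by absorbance at 350 nm. Positive control at 2 µM final.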

MCF7 = assay: Cytotoxicity against human MCF7 cells assessed as growth inhibition after 48 hrs by MTT assay; type: functional, cell-based; details: MCF7, 48 h; method in brief: as §1
HT-29 = assay: Cytotoxicity against human HT-29 cells assessed as growth inhibition after 48 hrs by MTT assay; type: functional, cell-based; details: HT-29, 48 h; method in brief: as §1
AGS = assay: Cytotoxicity against human AGS cells assessed as growth inhibition after 48 hrs by MTT assay; type: functional, cell-based; method in brief: as §1
Ovis aries [3] = organism: Ovis aries; assay: Inhibition of sheep brain microtubule polymerization at 2 uM after 15 mins by UV-vis spectrophotometric analysis
Method in brief: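 Purified microtubule protein preincubated 15 min with compound in PEM buffer (100 mM PIPES pH 6.9, 1 mM MgSO₄, 1 mM EGTA), then cooled to 0 °C. GTP added (1 mM final), and assembly started by warming from 0 to 37 °C. Polymerization followed as absorbance change at 350 nm.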

NIH3T3 [4] = assay: Cell cycle arrest in mouse NIH/3T3 cells assessed as accumulation at G0/G1 phase at 0.10 uM after 24 hrs by propidium iodide staining-based FACS flow cytometric analysis (reference value: 39.91%); type: functional
NIH3T3 [5] = assay: Cell cycle arrest in mouse NIH/3T3 cells assessed as accumulation at G2/M phase at 0.10 uM after 24 hrs by propidium iodide staining-based FACS flow cytometric analysis (reference value: 35.70%); type: functional
NIH3T3 [6] = assay: Cell cycle arrest in mouse NIH/3T3 cells assessed as accumulation at S phase at 0.10 uM after 24 hrs by propidium iodide staining-based FACS flow cytometric analysis (reference value: 24.39%); type: functional

Compound	IC50 (NIH3T3 [1]) [µM]	microtubule polymerization inhibition (active/inactive call) (Ovis aries [2])	IC50 (MCF7) [µM]	IC50 (HT-29) [µM]	IC50 (AGS) [µM]	inhibition (Ovis aries [3])	Activity (NIH3T3 [4]) [%]	Activity (NIH3T3 [5]) [%]	Activity (NIH3T3 [6]) [%]
CCSc1nc(-c2cc(OC)c(OC)c(OC)c2)c(-c2ccc(OC)c(OC)c2)[nH]1	14.1	Active	13.2	21	37.2	–	–	–	–
COc1cc(-c2nc(SC)[nH]c2-c2cc(OC)c(OC)c(OC)c2)cc(OC)c1OC	> 50	–	–	> 50	–	–	–	–	–
COc1cc(-c2nc(SC)[nH]c2-c2cccc(OC)c2OC)cc(OC)c1OC	30.2	–	18.1	27.5	35.3	–	–	–	–
COc1ccc(-c2[nH]c(SC)nc2-c2cc(OC)c(OC)c(OC)c2)cc1OC	6.01	Active	4.04	4.82	10.6	–	–	–	–
CCSc1nc(-c2cc(OC)c(OC)c(OC)c2)c(-c2ccc(OC)cc2OC)[nH]1	7.25	–	3.55	6.56	18.6	–	–	–	–
COc1ccc(-c2nc(SC)[nH]c2-c2ccc(OC)c(OC)c2)cc1OC	35.8	–	17.2	24.1	34.8	–	–	–	–
CCSc1nc(-c2cc(OC)c(OC)c(OC)c2)c(-c2ccccc2OC)[nH]1	36.2	–	11	18.6	40.7	–	–	–	–
CCSc1nc(-c2cc(OC)c(OC)c(OC)c2)c(-c2ccc(OC)cc2)[nH]1	0.26	Active	0.75	0.36	0.07	–	–	–	–
CCSc1nc(-c2cc(OC)c(OC)c(OC)c2)c(-c2cccc(OC)c2OC)[nH]1	27.2	–	22.9	36.7	39	–	–	–	–
COc1ccccc1-c1[nH]c(SC)nc1-c1cc(OC)c(OC)c(OC)c1	38.7	–	12.2	21.7	48.4	–	–	–	–
CCSc1nc(-c2ccc(OC)c(OC)c2)c(-c2ccc(OC)c(OC)c2)[nH]1	27.6	–	15.1	21.2	33.6	–	–	–	–
COc1ccc(-c2[nH]c(SC)nc2-c2cc(OC)c(OC)c(OC)c2)c(OC)c1	11.9	–	4.15	18.6	23.2	–	–	–	–
CCSc1nc(-c2cc(OC)c(OC)c(OC)c2)c(-c2cc(OC)c(OC)c(OC)c2)[nH]1	> 50	–	–	> 50	–	–	–	–	–
COc1ccc(/C=C\c2cc(OC)c(OC)c(OC)c2)cc1O [COMBRETASTATIN A4]	0.02	–	0.4	0.18	0.04	Active	–	–	–
COc1ccc(-c2[nH]c(SC)nc2-c2cc(OC)c(OC)c(OC)c2)cc1	0.06	Active	0.52	0.25	0.06	–	1.01	91.93	7.07

— ChEMBL document CHEMBL2380229, “Design, synthesis, cytotoxic evaluation and tubulin inhibitory activity of 4-aryl-5-(3,4,5-trimethoxyphenyl)-2-alkylthio-1H-imidazole derivatives” (Bioorg Med Chem, 2013)
